In data set [1] the test system is SW-620. Nature of the data set: Antitumor activity against human SW620 cells xenografted in immunocompromised athymic Swiss nude mouse assessed as tumor growth inhibition at 50 mg/kg, ip once in a week for 3 weeks regime starting day 1 post xenograft. The format is functional, organism-based. (In general: A xenograft is tissue or cells of one species grown in another, often human tumour cells in immunodeficient mice.)

Data set [2] deals with Vascular endothelial growth factor receptor 2 (Homo sapiens, UniProt P35968). Briefly: Inhibition of KDR (unknown origin).
A short description of data set [3]: Fraction unbound in rat plasma by equilibrium dialysis method. It counts as ADME, cell-free.
A short description of data set [4]: Apparent permeability from apical to basolateral side in human Caco2 cells. The format is ADME, cell-based. As to conditions: Caco-2.
Data set [5] addresses T1, DNA-dependent protein kinase catalytic subunit (Homo sapiens, UniProt P78527). Nature of the data set: Inhibition of DNAPK phosphorylation at Ser-2056 residue in human HT-29 cells. It counts as cell-based.
Data set [6] is described as follows: Intrinsic clearance in rat hepatocytes assessed per million cells. The format is ADME, cell-based, Hepatocyte. As to conditions: read-out: CLH. Summed up: (§1)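 Intrinsic clearance measured in hepatocytes of each species, reported as µL/min/10⁶ cells.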
In data set [7] the target is T2, Tyrosine-protein kinase Mer (Homo sapiens) (UniProt Q12866).
T2 sequence (whole entry): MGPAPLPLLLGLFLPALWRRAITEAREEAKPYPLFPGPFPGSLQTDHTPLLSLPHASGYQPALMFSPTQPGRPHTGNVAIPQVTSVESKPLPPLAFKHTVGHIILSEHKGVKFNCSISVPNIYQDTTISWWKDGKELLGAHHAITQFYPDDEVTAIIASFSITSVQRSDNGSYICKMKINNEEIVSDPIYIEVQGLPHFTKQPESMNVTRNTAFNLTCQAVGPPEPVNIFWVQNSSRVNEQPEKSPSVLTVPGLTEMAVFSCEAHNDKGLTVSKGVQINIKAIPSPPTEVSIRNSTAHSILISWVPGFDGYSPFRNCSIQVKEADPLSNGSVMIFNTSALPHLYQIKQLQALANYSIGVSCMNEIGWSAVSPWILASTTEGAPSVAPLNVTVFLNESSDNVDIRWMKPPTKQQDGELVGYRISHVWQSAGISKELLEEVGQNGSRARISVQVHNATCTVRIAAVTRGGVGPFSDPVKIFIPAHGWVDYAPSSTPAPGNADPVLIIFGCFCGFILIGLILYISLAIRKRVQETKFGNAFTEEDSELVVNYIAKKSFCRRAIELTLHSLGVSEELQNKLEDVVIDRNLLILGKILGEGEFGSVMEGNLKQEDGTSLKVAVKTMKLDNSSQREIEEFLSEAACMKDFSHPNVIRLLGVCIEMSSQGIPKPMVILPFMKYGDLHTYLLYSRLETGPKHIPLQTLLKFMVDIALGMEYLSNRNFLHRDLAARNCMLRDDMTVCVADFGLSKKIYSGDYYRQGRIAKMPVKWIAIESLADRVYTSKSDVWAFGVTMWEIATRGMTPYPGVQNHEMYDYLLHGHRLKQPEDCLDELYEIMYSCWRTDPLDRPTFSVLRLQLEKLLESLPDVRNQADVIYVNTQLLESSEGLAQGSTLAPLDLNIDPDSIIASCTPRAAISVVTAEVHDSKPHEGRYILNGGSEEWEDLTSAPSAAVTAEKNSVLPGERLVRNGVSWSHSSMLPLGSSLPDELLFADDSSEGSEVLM
Briefly: Inhibition of N-terminal GST-tagged recombinant human Mer (557 to 882 residues) expressed in baculovirus infected Sf21 cells using GGMEDIYFEFMGGKKK as substrate at 1 uM relative to control.

The nature of data set [8]: Cmax in nude mouse at 50 mg/kg, po. The format is ADME, organism-based. On the set-up: dose 50 mg/kg, route oral. Conditions: in vivo. Summed up:
(§2)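 Nude mice, single oral dose of 50 mg/kg. Vehicle was either a propylene glycol aqueous solution or 10% DMSO:90% captisol solution.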

A short description of data set [9]: Oral bioavailability in Han Wistar rat at 5 mg/kg. It counts as ADME, organism-based. As to conditions: in vivo.
The target in data set [10] is Dual specificity protein kinase CLK1 (Homo sapiens) (UniProt P49759). Nature of the data set: Inhibition of N-terminal His6-tagged recombinant human CLK1 (130-end residues) expressed in baculovirus infected Sf21 cells at 1 uM relative to control.
The target of data set [11] is T3, Phosphatidylinositol 4,5-bisphosphate 3-kinase catalytic subunit beta isoform (Homo sapiens, UniProt P42338). Briefly: Inhibition of PI3Kbeta (unknown origin) by cell based assay.
Data set [12] concerns the target T4, Phosphatidylinositol 4,5-bisphosphate 3-kinase catalytic subunit alpha isoform (Homo sapiens, UniProt P42336). Briefly: Inhibition of PI3Kalpha in human BT474 cells assessed as reduction in AKT phosphorylation at Thr-308 residue. It counts as cell-based.
The nature of data set [13]: Volume of distribution at steady state in Han Wistar rat at 2 mg/kg, iv or 5 mg/kg, po. It counts as ADME, organism-based. As to conditions: in vivo, read-out: Vdss.
The nature of data set [14]: Intrinsic clearance in dog hepatocytes assessed per million cells. The format is ADME, cell-based, Canis lupus familiaris, Hepatocyte. As to conditions: read-out: CLH. Summed up: as §1
Data set [15] can be described thus: Oral bioavailability in dog at 2 mg/kg. It counts as ADME, organism-based, Canis lupus familiaris. As to conditions: in vivo.
The nature of data set [16]: Intrinsic clearance in human hepatocytes assessed per million cells. As to conditions: read-out: CLH. The format is ADME, cell-based, Hepatocyte. Summed up: as §1
Data set [17] in a line: Fraction unbound in human plasma by equilibrium dialysis method. It counts as ADME, cell-free. Background: Equilibrium dialysis compares concentrations on both sides of a semipermeable membrane.
Data set [18] is described as follows: Clearance in Han Wistar rat at 2 mg/kg, iv or 5 mg/kg, po. The format is ADME, organism-based. As to conditions: in vivo.
In data set [19] the target is T1, DNA-dependent protein kinase catalytic subunit. Briefly: Inhibition of DNAPK (unknown origin) using p53-based peptide substrate preincubated for 5 min prior to ATP addition.
The nature of data set [20]: Clearance in dog at 1 mg/kg, iv or 2 mg/kg, po. The format is ADME, organism-based, Canis lupus familiaris. As to conditions: in vivo.
Data set [21] can be described thus: Intrinsic clearance in mouse hepatocytes assessed per million cells. As to conditions: read-out: CLH. It counts as ADME, cell-based, Hepatocyte. The method in brief: as §1
The target in data set [22] is Phosphatidylinositol 4,5-bisphosphate 3-kinase catalytic subunit gamma isoform (Homo sapiens, UniProt P48736). Nature of the data set: Inhibition of human recombinant PI3Kgamma using PIP2/ATP as substrate incubated for 20 mins followed by substrate addition by Kinase Glo reagent based luminescence assay. In general terms: Kinase-Glo measures the ATP left after a reaction by luminescence.

The nature of data set [23]: in vitro. As to conditions: human, hepatocytes.
Data set [24] deals with T3, Phosphatidylinositol 4,5-bisphosphate 3-kinase catalytic subunit beta isoform. Nature of the data set: Inhibition of human recombinant PI3Kbeta using PIP2/ATP as substrate incubated for 20 mins followed by substrate addition by Kinase Glo reagent based luminescence assay.
Data set [25] concerns SW-620. Briefly: Antitumor activity against human SW620 cells xenografted in immunocompromised athymic Swiss nude mouse assessed as tumor growth inhibition at 50 mg/kg bid administered via oral gavage for 3 days a week for 3 weeks regime after 24 hrs of topoisomerase-1 inhibitor irinotecan administration. The format is functional, organism-based.
Another data set is described as follows: physchem. As to conditions: octanol/buffer, pH 7.4.
Data set [26] is described as follows: in vitro. Conditions: rat, hepatocytes.
Data set [27] can be described thus: Fraction unbound in dog plasma by equilibrium dialysis method. The format is ADME, cell-free, Canis lupus familiaris.
Data set [28] addresses Glycogen synthase kinase-3 beta (Homo sapiens, UniProt P49841). Briefly: Inhibition of GSK3beta (unknown origin).
A short description of data set [29]: AUC (0 to 24 hrs) in nude mouse at 50 mg/kg, po. It counts as ADME, organism-based. Details: dose 50 mg/kg, time < 24 hr, route oral. Conditions: in vivo. The method in brief: as §2
The nature of data set [30]: Fraction unbound in mouse plasma by equilibrium dialysis method. The format is ADME, cell-free.
The test system of another data set is Mus musculus. Briefly: Time duration during which free plasma concentration stays above in-vitro ATM IC50 level in nude mouse at 50 mg/kg, po. It counts as ADME, organism-based. As to conditions: in vivo. The method in brief: as §2
In data set [31] the target is T4, Phosphatidylinositol 4,5-bisphosphate 3-kinase catalytic subunit alpha isoform. Nature of the data set: Inhibition of human recombinant PI3Kalpha using PIP2/ATP as substrate incubated for 20 mins followed by substrate addition by Kinase Glo reagent based luminescence assay.
The nature of data set [32]: Volume of distribution at steady state in dog at 1 mg/kg, iv or 2 mg/kg, po. The format is ADME, organism-based, Canis lupus familiaris. Conditions: in vivo, read-out: Vdss.
The target of data set [33] is Dual specificity protein kinase CLK4 (Homo sapiens) (UniProt Q9HAZ1). Nature of the data set: Inhibition of recombinant human CLK4 at 1 uM.
Data set [34] in a line: Thermodynamic solubility of the compound in 0.1M aqueous phosphate buffer at pH 7.4 after 24 hrs by LC-UV analysis. It counts as physicochemical. As to conditions: read-out: Therm_solubility. The method in brief: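 Solid samples equilibrated in 0.1 M aqueous phosphate buffer, pH 7.4, for 24 h at 25 °C.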
Data set [35] addresses Serine/threonine-protein kinase mTOR (Homo sapiens, UniProt P42345). Nature of the data set: Inhibition of C-terminal FLAG-tagged recombinant mTOR (1362 to 2549 residues) (unknown origin) using Biotin-Ahx-Lys-Lys-Ala-Asn-Gln-Val-Phe-Leu-Gly-Phe-Thr-Tyr-Val-Ala-Pro-Ser-Val-Leu-Glu-Ser-Val-Lys-Glu-NH2 as substrate after 90 mins by AlphaScreen assay.

We go through two compounds from ChEMBL document CHEMBL4477207, “Discovery of Novel 3-Quinoline Carboxamides as Potent, Selective, and Orally Bioavailable Inhibitors of Ataxia Telangiectasia Mutated (ATM) Kinase” (J Med Chem, 2016).

SMILES strings stand for the structures. ≈ marks a conversion by molar mass, not a printed value. Calls of active or inactive are those of the source. The rule behind the calls is not given here.
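For logD in this document: determined by the shake flask method.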

T3 sequence (P42338 whole entry, canonical isoform): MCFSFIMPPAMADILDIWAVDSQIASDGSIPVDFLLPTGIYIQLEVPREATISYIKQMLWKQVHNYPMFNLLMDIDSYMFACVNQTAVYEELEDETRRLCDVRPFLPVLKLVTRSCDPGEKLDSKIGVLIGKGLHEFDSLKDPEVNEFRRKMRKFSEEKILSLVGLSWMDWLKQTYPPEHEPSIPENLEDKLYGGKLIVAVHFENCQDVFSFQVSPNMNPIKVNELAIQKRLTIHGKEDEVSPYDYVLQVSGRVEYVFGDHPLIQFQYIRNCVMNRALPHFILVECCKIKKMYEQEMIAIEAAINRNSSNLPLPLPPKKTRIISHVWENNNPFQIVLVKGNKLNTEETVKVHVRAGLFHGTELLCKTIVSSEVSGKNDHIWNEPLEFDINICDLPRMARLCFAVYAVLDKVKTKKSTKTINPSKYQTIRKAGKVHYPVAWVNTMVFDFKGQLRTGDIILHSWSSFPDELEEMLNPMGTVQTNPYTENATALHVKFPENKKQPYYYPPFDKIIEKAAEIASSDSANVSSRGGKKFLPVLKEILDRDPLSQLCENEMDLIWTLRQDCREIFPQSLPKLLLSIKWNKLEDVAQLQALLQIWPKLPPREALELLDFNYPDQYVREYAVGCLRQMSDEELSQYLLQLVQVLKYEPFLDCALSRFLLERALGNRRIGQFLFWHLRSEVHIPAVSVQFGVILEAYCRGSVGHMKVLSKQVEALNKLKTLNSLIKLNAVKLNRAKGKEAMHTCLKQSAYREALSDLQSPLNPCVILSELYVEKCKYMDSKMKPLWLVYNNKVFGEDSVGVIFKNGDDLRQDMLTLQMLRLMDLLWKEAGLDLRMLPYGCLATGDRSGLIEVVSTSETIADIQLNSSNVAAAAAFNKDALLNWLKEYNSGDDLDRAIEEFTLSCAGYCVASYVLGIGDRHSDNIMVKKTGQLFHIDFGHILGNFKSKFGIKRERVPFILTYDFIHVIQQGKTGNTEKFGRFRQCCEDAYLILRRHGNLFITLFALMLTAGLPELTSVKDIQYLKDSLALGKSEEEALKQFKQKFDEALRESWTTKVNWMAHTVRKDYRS
T4 sequence (P42336 whole entry, canonical isoform): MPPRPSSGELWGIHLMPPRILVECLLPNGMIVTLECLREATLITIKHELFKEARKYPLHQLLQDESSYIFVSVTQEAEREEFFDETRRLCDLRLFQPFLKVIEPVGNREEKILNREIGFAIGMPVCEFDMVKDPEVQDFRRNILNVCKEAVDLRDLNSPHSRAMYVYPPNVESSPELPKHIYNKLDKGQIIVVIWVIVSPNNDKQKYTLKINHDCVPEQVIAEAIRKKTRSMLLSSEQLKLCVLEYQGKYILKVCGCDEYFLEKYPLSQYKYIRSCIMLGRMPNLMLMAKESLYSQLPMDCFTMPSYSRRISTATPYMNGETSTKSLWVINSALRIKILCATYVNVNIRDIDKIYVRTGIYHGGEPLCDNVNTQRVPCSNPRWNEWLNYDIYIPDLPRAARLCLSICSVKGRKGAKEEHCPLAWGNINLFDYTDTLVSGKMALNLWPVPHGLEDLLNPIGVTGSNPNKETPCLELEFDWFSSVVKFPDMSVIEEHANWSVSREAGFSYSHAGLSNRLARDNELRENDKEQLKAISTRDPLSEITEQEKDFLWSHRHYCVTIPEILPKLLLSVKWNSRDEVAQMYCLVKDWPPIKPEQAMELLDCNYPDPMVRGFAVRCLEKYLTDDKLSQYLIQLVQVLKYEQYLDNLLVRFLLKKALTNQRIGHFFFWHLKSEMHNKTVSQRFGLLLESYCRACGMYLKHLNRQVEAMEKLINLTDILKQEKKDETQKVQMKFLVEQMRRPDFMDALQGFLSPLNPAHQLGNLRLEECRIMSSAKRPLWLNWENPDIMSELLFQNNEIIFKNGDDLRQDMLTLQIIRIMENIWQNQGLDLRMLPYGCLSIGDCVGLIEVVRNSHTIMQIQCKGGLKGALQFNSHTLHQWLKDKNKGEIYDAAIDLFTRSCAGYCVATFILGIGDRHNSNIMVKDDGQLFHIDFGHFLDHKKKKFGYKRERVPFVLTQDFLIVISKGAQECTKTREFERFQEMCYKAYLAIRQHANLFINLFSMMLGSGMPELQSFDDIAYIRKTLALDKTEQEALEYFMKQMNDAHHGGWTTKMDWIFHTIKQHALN
Sequence of Vascular endothelial growth factor receptor 2 (P35968 whole entry): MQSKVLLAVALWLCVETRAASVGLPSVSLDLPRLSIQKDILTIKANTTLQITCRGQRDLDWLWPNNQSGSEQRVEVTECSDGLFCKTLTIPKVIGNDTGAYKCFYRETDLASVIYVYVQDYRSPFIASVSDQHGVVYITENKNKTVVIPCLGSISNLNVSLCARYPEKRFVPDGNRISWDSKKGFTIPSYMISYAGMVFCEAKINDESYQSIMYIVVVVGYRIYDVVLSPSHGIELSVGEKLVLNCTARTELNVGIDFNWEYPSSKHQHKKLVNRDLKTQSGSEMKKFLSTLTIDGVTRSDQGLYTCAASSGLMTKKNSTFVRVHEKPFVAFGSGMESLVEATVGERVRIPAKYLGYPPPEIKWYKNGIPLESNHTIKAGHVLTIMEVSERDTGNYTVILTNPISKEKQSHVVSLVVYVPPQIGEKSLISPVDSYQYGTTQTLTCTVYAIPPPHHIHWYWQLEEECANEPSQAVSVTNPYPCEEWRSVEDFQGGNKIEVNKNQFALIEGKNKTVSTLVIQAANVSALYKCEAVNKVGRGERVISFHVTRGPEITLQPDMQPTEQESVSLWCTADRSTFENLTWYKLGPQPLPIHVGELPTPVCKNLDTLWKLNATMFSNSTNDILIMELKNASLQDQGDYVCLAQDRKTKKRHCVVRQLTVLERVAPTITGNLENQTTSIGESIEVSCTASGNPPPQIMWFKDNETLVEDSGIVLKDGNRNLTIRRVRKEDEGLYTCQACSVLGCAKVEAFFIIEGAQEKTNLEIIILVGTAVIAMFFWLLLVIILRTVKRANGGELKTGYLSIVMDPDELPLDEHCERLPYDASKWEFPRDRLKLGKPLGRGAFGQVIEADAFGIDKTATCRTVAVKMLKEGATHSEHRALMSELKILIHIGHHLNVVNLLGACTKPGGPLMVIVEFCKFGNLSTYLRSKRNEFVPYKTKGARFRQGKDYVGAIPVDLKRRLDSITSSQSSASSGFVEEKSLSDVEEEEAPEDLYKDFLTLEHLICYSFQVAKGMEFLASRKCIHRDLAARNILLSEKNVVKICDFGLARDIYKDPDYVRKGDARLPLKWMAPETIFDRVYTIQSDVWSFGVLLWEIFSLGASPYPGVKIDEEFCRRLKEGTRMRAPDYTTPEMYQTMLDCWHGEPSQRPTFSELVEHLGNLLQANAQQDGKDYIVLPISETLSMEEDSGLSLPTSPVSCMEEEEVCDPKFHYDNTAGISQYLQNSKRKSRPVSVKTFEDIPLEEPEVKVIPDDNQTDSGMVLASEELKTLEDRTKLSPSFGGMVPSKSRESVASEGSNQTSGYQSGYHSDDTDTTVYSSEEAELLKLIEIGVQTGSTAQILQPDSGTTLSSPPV
Sequence of Phosphatidylinositol 4,5-bisphosphate 3-kinase catalytic subunit gamma isoform (P48736 whole entry, canonical isoform): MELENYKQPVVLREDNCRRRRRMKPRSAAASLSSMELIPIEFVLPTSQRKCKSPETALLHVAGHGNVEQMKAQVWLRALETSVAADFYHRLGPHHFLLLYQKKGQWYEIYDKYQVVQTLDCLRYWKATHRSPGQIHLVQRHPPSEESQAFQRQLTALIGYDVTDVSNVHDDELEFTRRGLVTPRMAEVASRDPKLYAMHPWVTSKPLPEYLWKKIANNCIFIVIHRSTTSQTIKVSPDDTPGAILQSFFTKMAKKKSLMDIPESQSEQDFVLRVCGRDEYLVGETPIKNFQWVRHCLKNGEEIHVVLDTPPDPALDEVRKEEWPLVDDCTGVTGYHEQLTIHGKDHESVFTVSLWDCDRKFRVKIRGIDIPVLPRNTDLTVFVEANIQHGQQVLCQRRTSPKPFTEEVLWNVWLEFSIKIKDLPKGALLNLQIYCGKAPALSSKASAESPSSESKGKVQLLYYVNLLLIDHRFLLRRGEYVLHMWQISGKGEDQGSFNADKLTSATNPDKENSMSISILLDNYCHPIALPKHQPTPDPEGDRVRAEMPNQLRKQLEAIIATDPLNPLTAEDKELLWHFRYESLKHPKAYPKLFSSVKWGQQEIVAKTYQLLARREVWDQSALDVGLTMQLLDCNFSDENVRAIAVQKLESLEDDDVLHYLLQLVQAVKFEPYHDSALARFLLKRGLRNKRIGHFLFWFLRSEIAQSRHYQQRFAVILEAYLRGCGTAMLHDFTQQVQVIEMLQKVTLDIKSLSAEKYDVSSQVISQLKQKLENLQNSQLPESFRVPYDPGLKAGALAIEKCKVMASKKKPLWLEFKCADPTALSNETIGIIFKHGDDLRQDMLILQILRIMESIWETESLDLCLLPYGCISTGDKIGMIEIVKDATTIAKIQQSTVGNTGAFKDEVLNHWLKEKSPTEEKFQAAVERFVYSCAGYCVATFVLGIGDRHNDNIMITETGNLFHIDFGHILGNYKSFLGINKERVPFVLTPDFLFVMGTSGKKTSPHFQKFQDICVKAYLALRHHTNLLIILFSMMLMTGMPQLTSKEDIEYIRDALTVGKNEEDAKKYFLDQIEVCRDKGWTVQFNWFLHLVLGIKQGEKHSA
Sequence of Dual specificity protein kinase CLK4 (Homo sapiens) (Q9HAZ1 whole entry, looked up): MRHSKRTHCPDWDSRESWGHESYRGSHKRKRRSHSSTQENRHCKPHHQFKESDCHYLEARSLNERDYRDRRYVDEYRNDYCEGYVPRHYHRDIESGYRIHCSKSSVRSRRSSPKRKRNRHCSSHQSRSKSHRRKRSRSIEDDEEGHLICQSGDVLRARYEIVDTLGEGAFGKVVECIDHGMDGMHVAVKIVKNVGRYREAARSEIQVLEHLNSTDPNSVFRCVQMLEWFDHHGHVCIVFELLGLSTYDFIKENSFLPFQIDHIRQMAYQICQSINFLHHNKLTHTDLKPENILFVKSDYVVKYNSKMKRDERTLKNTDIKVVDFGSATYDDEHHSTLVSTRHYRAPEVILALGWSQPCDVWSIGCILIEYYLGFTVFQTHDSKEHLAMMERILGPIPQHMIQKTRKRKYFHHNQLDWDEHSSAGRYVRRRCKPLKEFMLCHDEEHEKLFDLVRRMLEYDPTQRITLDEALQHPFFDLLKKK

With `CCc1c2c(nc3ccc(OC(=O)N4CCC(N5CCCCC5)CC4)cc13)-c1cc3c(c(=O)n1C2)COC(=O)[C@]3(O)CC`, in the data set with SW-620 [1], the TGI entry is “Active”.

Regarding `COCc1ccc(-c2cc3c(N[C@@H](C)c4ccn(C)n4)c(C(N)=O)cnc3cc2F)cn1`, the IC50 in data set [2] is 79 µM; in data set [5], more than 30 µM; in [11] it was more than 17.5 µM; in [12] it was 18.8 µM; in data set [19] it was 0.37 µM; in data set [22] it was 7.1 µM. The IC50 in [24] was 12.8 µM; in data set [28] it was more than 100 µM; in data set [31] it was 0.445 µM; in [35] it was 1.48 µM. Further, the fraction unbound in data set [3] came to 0.12; in data set [17], 0.18; in [27], 0.18; in data set [30], 0.17. Also, in data set [4], the apical-to-basolateral permeability (Papp A→B) is 14 ×10⁻⁶ cm/s. For the same compound, the hepatocyte CLint in data set [6] was 5.3 µL/min/1e6 cells; in data set [14], 2 µL/min/1e6 cells; in data set [16], less than 1.5 µL/min/1e6 cells; in data set [21] it was 28 µL/min/1e6 cells. In addition, the inhibition in data set [7] amounted to 56%; in data set [10], 57%; in [33] it was 55%. For the same compound, the peak concentration (Cmax) in [8] was found to be 17 µM. The bioavailability in [9] turned out to be 29%; in data set [15], 71%. The results for the Vd in [13] and in data set [32] were 1 L/kg and 1.4 L/kg, respectively. Besides, the clearance in data set [18] and in [20] was 13 mL/min/kg in each case. Besides, the hepatocyte CLint at 1.5 h in the data set “in vitro [23]” was less than 1.5 µL/min/1e6 cells; in “in vitro [26]”, 5.3 µL/min/1e6 cells. Besides, the TGI result in the data set with SW-620 [25] was “Active”. The compound also gave a logD in the data set “physchem” of 2.7. This compound also showed an AUC(0-t) at 24 h in data set [29] of 33 µM·h. The Time in the data set on Mus musculus was determined as 10 h. Moreover, the solubility thermodynamic at 24 h in data set [34] is 69 µM (≈ 30 µg/mL).

By IC50 is commonly meant the concentration at which inhibition is half-maximal. What is called fraction unbound is the share of the substance not bound to proteins or other matrix. One may read the Papp A→B as the apparent permeability from the apical to the basolateral side of a cell layer. The term inhibition denotes the percentage by which the read-out fell short of the control. Broadly, the Cmax is the maximum level reached in the sampled fluid or tissue. One may read the bioavailability as dose-corrected exposure relative to a reference, in per cent. High values mean much systemic uptake, low ones little systemic uptake. Usually logD stands for the decadic logarithm of the distribution of all forms, ionised or not, between an organic phase and buffer at a given pH. Low values mean lower lipophilicity, high ones higher lipophilicity. Broadly, the AUC(0-t) is exposure summed from dosing to a finite time, without extrapolation to infinity. High values mean more exposure, low ones less exposure.
